# According to ChEMBL document CHEMBL3046793, “Fungicidal property of Curcuma longa L. rhizome-derived curcumin against phytopathogenic fungi in a greenhouse” (2003):
# Legend:
# Format in all cases: functional
# Blumeria graminis [1] = experiment: Fungicidal activity against Blumeria graminis infected first-leaf stage of barley plant at 500 mg/l applied as spray under green house conditions relative to control
# Rhizoctonia solani [2] = experiment: Fungicidal activity against Rhizoctonia solani infected in third leaf stage of rice plant at 500 mg/l applied as spray after 5 days under green house conditions relative to control
# Puccinia recondita [3] = experiment: Fungicidal activity against Puccinia recondita infected first leaf stage of wheat plant at 1000 mg/l applied as spray after 10 days under green house conditions relative to control
# Outline: (§1)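 Whole-plant greenhouse spray assay: sample dissolved in DMSO, diluted in water with Tween 20 (250 µg/mL), 50 mL sprayed over two pots; plants held 1 day before inoculation with P. recondita; controls got Tween 20 solution. Control value = (untreated − treated disease area)/untreated × 100; three replicates.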
# Phytophthora infestans [4] = experiment: Fungicidal activity against Phytophthora infestans infected second leaf-stage of tomato plant at 500 mg/l applied as spray after 4 days under green house conditions relative to control
# Blumeria graminis [5] = experiment: Fungicidal activity against Blumeria graminis infected first-leaf stage of barley plant at 1000 mg/l applied as spray under green house conditions relative to control
# Outline: (§2)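 Barley at fully expanded first leaf (four plants/pot) sprayed with test material (DMSO stock diluted in water with Tween 20 at 250 µg/mL), greenhouse 1 day, then dusted with E. graminis conidia from infected barley (8 treated pots per source pot). Controls got Tween 20 solution. Control value = (untreated − treated disease area)/untreated × 100; triplicate.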
# Puccinia recondita [6] = experiment: Fungicidal activity against Puccinia recondita infected first leaf stage of wheat plant at 500 mg/l applied as spray after 10 days under green house conditions relative to control; outline: as §1
# Pyricularia grisea [7] = experiment: Fungicidal activity against Magnaporthe grisea infected second leaf stage of rice plant at 500 mg/l applied as spray after 5 days under green house conditions relative to control
# Outline: (§3)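 Rice at second leaf (three plants/pot) sprayed with sample (DMSO, diluted in water with 250 µg/mL Tween 20), greenhouse 1 day. Inoculated with conidia (1 × 10^6 spores/mL), 24 h at 25 °C and 100% RH, then 5 days lit at 26 ± 2 °C and 85% RH. Severity scored; control value from diseased area against Tween-sprayed controls; triplicate.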
# Botrytis cinerea [8] = experiment: Fungicidal activity against Botryotinia fuckeliana infected first-leaf stage of cucumber plant at 500 mg/l applied as spray after 4 to 5 days under green house conditions relative to control
# Botrytis cinerea [9] = experiment: Fungicidal activity against Botryotinia fuckeliana infected first-leaf stage of cucumber plant at 1000 mg/l applied as spray after 4 to 5 days under green house conditions relative to control
# Pyricularia grisea [10] = experiment: Fungicidal activity against Magnaporthe grisea infected second leaf stage of rice plant at 1000 mg/l applied as spray after 5 days under green house conditions relative to control; outline: as §3
# Rhizoctonia solani [11] = experiment: Fungicidal activity against Rhizoctonia solani infected in third leaf stage of rice plant at 1000 mg/l applied as spray after 5 days under green house conditions relative to control
# Outline: (§4)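 Rice at third leaf (three plants/pot) sprayed with sample in DMSO/Tween 20 (250 µg/mL) water; after 1 day inoculated by injecting at plant base R. solani inoculum (7-day wheat bran culture at 25 °C, macerated 500 g/L water). Held 5 days in lit chamber at 28 °C. Control value from diseased area against Tween-sprayed controls; triplicate.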
# Phytophthora infestans [12] = experiment: Fungicidal activity against Phytophthora infestans infected second leaf-stage of tomato plant at 1000 mg/l applied as spray after 4 days under green house conditions relative to control
# Rhizoctonia solani [13] = experiment: Fungicidal activity against Rhizoctonia solani infected in third leaf stage of rice plant at 50 mg/l applied as spray after 5 days under green house conditions relative to control
# Puccinia recondita [14] = experiment: Fungicidal activity against Puccinia recondita infected first leaf stage of wheat plant at 50 mg/l applied as spray after 10 days under green house conditions relative to control
# Phytophthora infestans [15] = experiment: Fungicidal activity against Phytophthora infestans infected second leaf-stage of tomato plant at 50 mg/l applied as spray after 4 days under green house conditions relative to control
# Blumeria graminis [16] = experiment: Fungicidal activity against Blumeria graminis infected first-leaf stage of barley plant at 50 mg/l applied as spray under green house conditions relative to control
# Pyricularia grisea [17] = experiment: Fungicidal activity against Magnaporthe grisea infected second leaf stage of rice plant at 50 mg/l applied as spray after 5 days under green house conditions relative to control
# Botrytis cinerea [18] = experiment: Fungicidal activity against Botryotinia fuckeliana infected first-leaf stage of cucumber plant at 50 mg/l applied as spray after 4 to 5 days under green house conditions relative to control
# Rhizoctonia solani [19] = experiment: Fungicidal activity against Rhizoctonia solani infected in third leaf stage of rice plant at 250 mg/l applied as spray after 5 days under green house conditions relative to control; outline: as §4
# Blumeria graminis [20] = experiment: Fungicidal activity against Blumeria graminis infected first-leaf stage of barley plant at 125 mg/l applied as spray under green house conditions relative to control
# Blumeria graminis [21] = experiment: Fungicidal activity against Blumeria graminis infected first-leaf stage of barley plant at 250 mg/l applied as spray under green house conditions relative to control; outline: as §2
# Botrytis cinerea [22] = experiment: Fungicidal activity against Botryotinia fuckeliana infected first-leaf stage of cucumber plant at 125 mg/l applied as spray after 4 to 5 days under green house conditions relative to control
# Outline: (§5)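 Cucumber at first leaf (one plant/pot) sprayed with sample in DMSO/Tween 20 (250 µg/mL) water; controls Tween 20 solution. After 1 day, leaf-sprayed with B. cinerea conidia (1 × 10^6 spores/mL; 15-day PDA culture, 20 °C), held 4-5 days at 20 °C. Control value calculated from diseased area against untreated plants; three replicates.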
# Puccinia recondita [23] = experiment: Fungicidal activity against Puccinia recondita infected first leaf stage of wheat plant at 125 mg/l applied as spray after 10 days under green house conditions relative to control; outline: as §1
# Puccinia recondita [24] = experiment: Fungicidal activity against Puccinia recondita infected first leaf stage of wheat plant at 250 mg/l applied as spray after 10 days under green house conditions relative to control; outline: as §1
# Rhizoctonia solani [25] = experiment: Fungicidal activity against Rhizoctonia solani infected in third leaf stage of rice plant at 125 mg/l applied as spray after 5 days under green house conditions relative to control; outline: as §4
# Phytophthora infestans [26] = experiment: Fungicidal activity against Phytophthora infestans infected second leaf-stage of tomato plant at 250 mg/l applied as spray after 4 days under green house conditions relative to control
# Pyricularia grisea [27] = experiment: Fungicidal activity against Magnaporthe grisea infected second leaf stage of rice plant at 125 mg/l applied as spray after 5 days under green house conditions relative to control; outline: as §3
# Botrytis cinerea [28] = experiment: Fungicidal activity against Botryotinia fuckeliana infected first-leaf stage of cucumber plant at 250 mg/l applied as spray after 4 to 5 days under green house conditions relative to control; outline: as §5
# Phytophthora infestans [29] = experiment: Fungicidal activity against Phytophthora infestans infected second leaf-stage of tomato plant at 125 mg/l applied as spray after 4 days under green house conditions relative to control
# Pyricularia grisea [30] = experiment: Fungicidal activity against Magnaporthe grisea infected second leaf stage of rice plant at 250 mg/l applied as spray after 5 days under green house conditions relative to control; outline: as §3
smiles,measurement,setting,value
CC1(C)C2CCC1(C)C(O)C2 (stereo not drawn) [BORNEOL],Activity,Blumeria graminis [1],0%
same,Activity,Rhizoctonia solani [2],0%
same,Activity,Puccinia recondita [3],0%
same,Activity,Phytophthora infestans [4],0%
same,Activity,Blumeria graminis [5],0%
same,Activity,Puccinia recondita [6],0%
same,Activity,Pyricularia grisea [7],0%
same,Activity,Botrytis cinerea [8],0%
same,Activity,Botrytis cinerea [9],0%
same,Activity,Pyricularia grisea [10],0%
same,Activity,Rhizoctonia solani [11],0%
same,Activity,Phytophthora infestans [12],0%
N#Cc1c(Cl)c(Cl)c(Cl)c(C#N)c1Cl [CHLOROTHALONIL],Activity,Rhizoctonia solani [13],0%
same,Activity,Puccinia recondita [14],0%
same,Activity,Phytophthora infestans [15],95%
same,Activity,Blumeria graminis [16],0%
same,Activity,Pyricularia grisea [17],0%
same,Activity,Botrytis cinerea [18],0%
COc1cc(/C=C/C(=O)CC(=O)/C=C/c2ccc(O)c(OC)c2)ccc1O [CURCUMIN],Activity,Rhizoctonia solani [19],45%
same,Activity,Blumeria graminis [1],0%
same,Activity,Blumeria graminis [20],0%
same,Activity,Blumeria graminis [21],0%
same,Activity,Botrytis cinerea [22],0%
same,Activity,Rhizoctonia solani [2],63%
same,Activity,Puccinia recondita [3],100%
same,Activity,Phytophthora infestans [4],100%
same,Activity,Blumeria graminis [5],0%
same,Activity,Puccinia recondita [6],100%
same,Activity,Pyricularia grisea [7],0%
same,Activity,Botrytis cinerea [8],40%
same,Activity,Puccinia recondita [23],63%
same,Activity,Botrytis cinerea [9],70%
same,Activity,Puccinia recondita [24],76%
same,Activity,Rhizoctonia solani [25],26%
same,Activity,Phytophthora infestans [26],85%
same,Activity,Pyricularia grisea [10],0%
same,Activity,Rhizoctonia solani [11],85%
same,Activity,Pyricularia grisea [27],0%
same,Activity,Phytophthora infestans [12],100%
same,Activity,Botrytis cinerea [28],15%
same,Activity,Phytophthora infestans [29],57%
same,Activity,Pyricularia grisea [30],0%
CN(C)S(=O)(=O)N(SC(F)(Cl)Cl)c1ccccc1 [DICHLOFLUANID],Activity,Rhizoctonia solani [13],0%
same,Activity,Puccinia recondita [14],0%
same,Activity,Phytophthora infestans [15],0%
same,Activity,Blumeria graminis [16],0%
same,Activity,Pyricularia grisea [17],0%
same,Activity,Botrytis cinerea [18],92%
CC12CCC(CC1)C(C)(C)O2 [EUCALYPTOL],Activity,Blumeria graminis [1],0%
same,Activity,Rhizoctonia solani [2],0%
same,Activity,Puccinia recondita [3],0%
same,Activity,Phytophthora infestans [4],0%
same,Activity,Blumeria graminis [5],0%
same,Activity,Puccinia recondita [6],0%
same,Activity,Pyricularia grisea [7],0%
same,Activity,Botrytis cinerea [8],0%
same,Activity,Botrytis cinerea [9],0%
same,Activity,Pyricularia grisea [10],0%
same,Activity,Rhizoctonia solani [11],0%
same,Activity,Phytophthora infestans [12],0%
C=C1CCC2(C(C)C)CC12 (stereo not drawn) [SABINENE],Activity,Blumeria graminis [1],0%
same,Activity,Rhizoctonia solani [2],0%
same,Activity,Puccinia recondita [3],0%
same,Activity,Phytophthora infestans [4],0%
same,Activity,Blumeria graminis [5],0%
same,Activity,Puccinia recondita [6],0%
same,Activity,Pyricularia grisea [7],0%
same,Activity,Botrytis cinerea [8],0%
same,Activity,Botrytis cinerea [9],0%
same,Activity,Pyricularia grisea [10],0%
same,Activity,Rhizoctonia solani [11],0%
same,Activity,Phytophthora infestans [12],0%
CC(C)=CC(=O)C[C@H](C)C1=CCC(C)=CC1 [TURMERONE],Activity,Blumeria graminis [1],0%
same,Activity,Rhizoctonia solani [2],0%
same,Activity,Puccinia recondita [3],0%
same,Activity,Phytophthora infestans [4],0%
same,Activity,Puccinia recondita [6],0%
same,Activity,Pyricularia grisea [7],0%
same,Activity,Botrytis cinerea [8],0%
same,Activity,Botrytis cinerea [9],0%
same,Activity,Pyricularia grisea [10],0%
same,Activity,Rhizoctonia solani [11],0%
same,Activity,Phytophthora infestans [12],0%
